Laboratory results from PubChem BioAssay.
Results filed as inconclusive are left out.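 The calls were made as follows, unless noted: active = viability increase at or above a cutoff of the median across tested compounds plus 3 SD (cut at about 8.5% in these data, passing the limit was not always enough); inconclusive = some gains above the cutoff, reason not given; inactive = the rest.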

Key:
[1] = S. cerevisiae growth inhibition in permissive medium (OD615), pilot counter-assay for S. cerevisiae lifespan shortening project, permissive growth control (AID 705;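 active = growth inhibition above 25% in both replicates, a cutoff set 3 SD above the mean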); conditions: OD615, 24 h, at 10 µM, active compounds read high
How it was run: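 System – S. cerevisiae with engineered DeaD lifespan system · Buffer or medium – SC raffinose/galactose permissive medium · Schedule – cells pre-grown 4 h, then 24 h compound exposure, 30 °C humidified · Technique – culture turbidity as optical density at 615 nm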

[2] = S. cerevisiae growth inhibition in restrictive medium, OD615, pilot screen, restrictive growth control, yeast lifespan reduction project (AID 706;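 active = growth inhibition above a set limit, 3 SD over mean compound inhibition, in both replicates, cut at about 43% in these data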;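 also: modified DeaD lifespan yeast strain shifted to restrictive glucose medium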); conditions: OD615, 48 h, at 10 µM, active compounds read high
How it was run: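 Material: engineered S. cerevisiae DeaD strain / Medium: glucose-based CSMM-D restrictive medium / Compound: single dose of 10 µM compound final, 0.25% DMSO / Timing: 4 h pre-incubation, 48 h exposure at 30 °C / Technique: OD615 absorbance reading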

[3] = doxorubicin toxicity protection in MRP-1 cells – H69AR cells, CellTiter-Glo, duplicate, MRP-1 activator project, pilot screen (AID 807); conditions: H69AR viability with doxorubicin, CellTiter-Glo luminescence; at 10 µM; active compounds read high;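 also: compound pretreatment 18-22 h then 72 h combined with doxorubicin; 0% = doxorubicin alone and 100% = vehicle without doxorubicin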
[4] = viability of HCT116 without oncogenic beta-catenin – human colon tumor cells, pilot screen (AID 823;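 active = cell viability at or below a set limit in both duplicate runs, the limit being the all-compound median minus 4 SD, cut at about 23% in these data, passing the limit was not always enough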;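 also: 0% = wells killed by 20 µM Hyamine and 100% = untreated DMSO cell wells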); conditions: HCT116 beta-catenin knockout viability, CellTiter-Glo, 60 h; at 10 µM; active compounds read low
[5] = viability of PTEN-null HCT116 cells – cell-based, HCT116 clonal line, CellTiter-Glo, pilot screen (AID 824;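 active = viability at or below 27.92% in each of two runs, the all-compound median minus 4 SD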;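 also: 0% = 20 µM Hyamine control and 100% = vehicle cell control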); conditions: HCT116 PTEN-deleted viability, 60 h, at 10 µM, active compounds read low
[6] = RAM pathway blockade in budding yeast – dse1pr::URA3 reporter, 5-FOA selection, pilot screen (AID 869;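 active = inhibition over a set limit, the all-compound mean plus 3 SD, in both replicate runs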;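 also: 0% = DMSO wells with no growth and 100% = 10 µM 1-NA-PP1 with full growth; RAM network block rescues cells from 5-FOA so hits raise OD615 growth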); conditions: S. cerevisiae dse1pr::URA3 5-FOA growth, OD615, 2 d; at 10 µM; active compounds read high; strain carries analog-sensitive mutant Cbk1 kinase
[7] = RAM signaling pathway blockade in yeast – S. cerevisiae, Pdr1DBD-CYC8 efflux-inhibited sensitized strain, primary screen (AID 1298;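 active = RAM network inhibition above 8.4% in each of two replicates, 3 SD over the compound average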;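 also: 0% = DMSO untreated cells without growth and 100% = 10 µM 1-NA-PP1 full growth; higher means more yeast growth rescued from 5-FOA killing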); conditions: S. cerevisiae cbk1-as DSE1-URA3 strain, 5-FOA growth OD615, 2 d; at 50 µM; active compounds read high

COCCNC(=O)CS(=O)(=O)Cc1nc(-c2ccc(C)cc2)oc1C
inactive: growth inhibition [1] -7.2% | growth inhibition [2] -29% | viability increase [3] -0.43% | viability [4] 95.1% | viability [5] 95.3% | inhibition [6] -0.325% | RAM network inhibition [7] 3.68%

COc1ccc(N2CCN(c3cc(=O)n(Cc4ccc(F)cc4)c(=O)[nH]3)CC2)cc1
inactive: growth inhibition [1] -4.88% | growth inhibition [2] 1.23% | viability increase [3] -2.97% | viability [4] 92.9% | viability [5] 86.3% | inhibition [6] 0.215% | RAM network inhibition [7] 9.17%

O=C(Cn1c(S(=O)(=O)Cc2ccccc2)nc2ccccc21)N1CCCCC1
inactive: growth inhibition [1] -5.32% | growth inhibition [2] 2.88% | viability increase [3] -6.5% | viability [4] 107% | viability [5] 99.3% | inhibition [6] -0.04% | RAM network inhibition [7] 3.73%

CC(CCc1ccccc1)NC(=O)CN1CCOc2ccccc21 (configuration not stated)
inactive: growth inhibition [1] -7.73% | growth inhibition [2] -1.32% | viability increase [3] -5.58% | viability [4] 84.1% | viability [5] 83.1% | inhibition [6] 0.595% | RAM network inhibition [7] 3.72%

COc1ccc(OC)c(NC(=O)c2c(NC(=O)CNCc3ccco3)sc3c2CCC3)c1
inactive: growth inhibition [1] -0.125% | growth inhibition [2] -0.495% | viability increase [3] -3.56% | viability [4] 95.8% | viability [5] 88.2% | inhibition [6] 1.28% | RAM network inhibition [7] 7.95%

O=C(Nc1ccc(Br)cc1F)c1ccncc1
inactive: growth inhibition [1] -7.26% | growth inhibition [2] -13.4% | viability increase [3] 1.37% | viability [4] 97% | viability [5] 98.6% | inhibition [6] 2.7% | RAM network inhibition [7] 5.07%

Cc1occc1C(=O)NCc1ccc2c(c1)OCO2
inactive: growth inhibition [1] -7.06% | growth inhibition [2] 3.86% | viability increase [3] 0.84% | viability [4] 101% | viability [5] 99.2% | inhibition [6] 1.78% | RAM network inhibition [7] 1.93%

Cc1ccc(-n2nnc3c(=O)n(CC(=O)N4CCOCC4)cnc32)cc1
inactive: growth inhibition [1] -0.37% | growth inhibition [2] 0.95% | viability increase [3] -1.94% | viability [4] 101% | viability [5] 94.2% | inhibition [6] 1.23% | RAM network inhibition [7] 3.05%

CCn1cc(C(=O)N2CCN(Cc3ccc4c(c3)OCO4)CC2)c2cc(OC)c(OC)cc2c1=O
inactive: growth inhibition [1] -9.86% | growth inhibition [2] -27.3% | viability increase [3] -5.64% | viability [4] 96.1% | viability [5] 85.9% | inhibition [6] 0.125% | RAM network inhibition [7] 2.76%

COc1ccc2c(c1)OC13CCN(C)CC1C2C(C(=O)c1ccc(F)cc1)C(=O)N3 (configuration not stated)
inactive: growth inhibition [1] -25.9% | growth inhibition [2] -21.6% | viability increase [3] -4.02% | viability [4] 78.9% | viability [5] 81.4% | inhibition [6] 0.27% | RAM network inhibition [7] 0.97%

Cc1nc(-c2ccc3c(c2)OCO3)cs1
inactive: growth inhibition [1] -3.71% | growth inhibition [2] -1.42% | viability increase [3] 0.2% | viability [4] 102% | viability [5] 101% | inhibition [6] 1.68% | RAM network inhibition [7] 2.38%

c1ccc2c(c1)ncc1cccn12
inactive: growth inhibition [1] -16.6% | growth inhibition [2] -12.8% | viability increase [3] -5.24% | viability [4] 104% | viability [5] 89% | inhibition [6] 2.58% | RAM network inhibition [7] 5.07%

CCSc1nnc(NC(=O)c2cccc(OCc3c(C)noc3C)c2)s1
inactive: growth inhibition [1] 1.08% | growth inhibition [2] 21.9% | viability increase [3] 0.55% | viability [4] 98.2% | viability [5] 92.6% | inhibition [6] 2.79% | RAM network inhibition [7] 4.07%

COC(=O)c1ccccc1NC(NC(=O)c1ccco1)C(=O)c1ccc(C)cc1 (configuration not stated)
inactive: growth inhibition [1] -0.235% | growth inhibition [2] -5.5% | viability increase [3] -4.41% | viability [4] 79% | viability [5] 70.3% | inhibition [6] 4.25% | RAM network inhibition [7] 7.66%

CN(C)CCNC(=O)c1cc2c(=O)n(C)c3ccccc3c2n1C
inactive: growth inhibition [1] 0.095% | growth inhibition [2] -1.67% | viability increase [3] -5.64% | viability [4] 52.9% | viability [5] 54.4% | inhibition [6] 1.12% | RAM network inhibition [7] -0.26%

Cc1nn2c(=O)cc(CSc3nc4ccccc4[nH]3)nc2s1
inactive: growth inhibition [1] -3.92% | growth inhibition [2] 2.41% | viability increase [3] -2.31% | viability [4] 103% | viability [5] 103% | inhibition [6] 1.35% | RAM network inhibition [7] 0.17%

CCN1C(=O)N(CC)C(O)(c2ccccc2)C1(O)c1ccccc1 (configuration not stated)
inactive: growth inhibition [1] -12.7% | growth inhibition [2] -8.41% | viability increase [3] -2.16% | viability [4] 97.1% | viability [5] 94.8% | inhibition [6] 2.12% | RAM network inhibition [7] 6.55%

Cc1c(C#N)c2ncn(Cc3ccccc3)c(=O)c2n1-c1ccccc1
inactive: growth inhibition [1] -19.7% | growth inhibition [2] -0.37% | viability increase [3] -3.74% | viability [4] 81.1% | viability [5] 83.8% | inhibition [6] 0.47% | RAM network inhibition [7] 4.19%

COc1cccc(-c2nc(CS(=O)CC(=O)NCc3ccccc3Cl)c(C)o2)c1 (configuration not stated)
inactive: growth inhibition [1] -0.545% | growth inhibition [2] 5.44% | viability increase [3] -3.78% | viability [4] 92.4% | viability [5] 91.9% | inhibition [6] 0.79% | RAM network inhibition [7] 10%

COc1ccc(-n2c3c(cc(C(=O)N4CCC(C)CC4)c2=O)C(=O)CC(C)(C)C3)cc1
inactive: growth inhibition [1] -3.21% | growth inhibition [2] 7.18% | viability increase [3] -2.27% | viability [4] 111% | viability [5] 101% | inhibition [6] 1.98% | RAM network inhibition [7] 0.25%

Cc1cc(C(C)(C)C)ccc1OCCN(C)C
inactive: growth inhibition [1] -2.25% | growth inhibition [2] -9.14% | viability increase [3] 0.25% | viability [4] 94.2% | viability [5] 94.9% | inhibition [6] 1.58% | RAM network inhibition [7] 2.2%

CCOC(=O)CSCc1nc(-c2ccc(Cl)cc2)oc1C
inactive: growth inhibition [1] -11.6% | growth inhibition [2] -8.34% | viability increase [3] 1.98% | viability [4] 94.8% | viability [5] 89.8% | inhibition [6] 1.97% | RAM network inhibition [7] -1.32%

O=C(Nc1ccccc1Cl)c1ccc(S(=O)(=O)N2CCOCC2)cc1
inactive: growth inhibition [1] -11.5% | growth inhibition [2] -7.41% | viability increase [3] -0.1% | viability [4] 111% | viability [5] 99.4% | inhibition [6] 0.585% | RAM network inhibition [7] 2.05%

CCC(Sc1nc2ccccc2[nH]1)C(=O)Nc1cc(C)on1 (configuration not stated)
inactive: growth inhibition [1] -13% | growth inhibition [2] -17.9% | viability increase [3] 1.02% | viability [4] 100% | viability [5] 101% | inhibition [6] 1.1% | RAM network inhibition [7] -0.37%

COc1cc(C2C3=C(CC(C)(C)CC3=O)N(C)C(=O)N2C)cc(OC)c1OC (configuration not stated)
inactive: growth inhibition [1] -7.27% | growth inhibition [2] -16.8% | viability increase [3] -0.06% | viability [4] 104% | viability [5] 103% | inhibition [6] 0.385% | RAM network inhibition [7] -0.15%

COc1cccc(C2NC(=O)NC(C)=C2C(=O)OCCSC)c1OC (configuration not stated)
inactive: growth inhibition [1] -3.21% | growth inhibition [2] -16.4% | viability increase [3] -0.87% | viability [4] 93.7% | viability [5] 90.6% | inhibition [6] 1.07% | RAM network inhibition [7] 2.02%

O=C(NCCN1CCN(c2cccc(Cl)c2)CC1)C1CCCN(S(=O)(=O)c2cnc[nH]2)C1 (configuration not stated)
inactive: growth inhibition [1] 3.09% | growth inhibition [2] 3.15% | viability increase [3] -1.5% | viability [4] 91.1% | viability [5] 89.7% | inhibition [6] 0.895% | RAM network inhibition [7] 5.7%

CCCCCn1c(N(C)Cc2ccccc2)nc2c1c(=O)[nH]c(=O)n2C
inactive: growth inhibition [1] -4.46% | growth inhibition [2] -2.36% | viability increase [3] -0.81% | viability [4] 74% | viability [5] 69.3% | inhibition [6] 0.435% | RAM network inhibition [7] 1.07%

O=C(O)c1cc(S(=O)(=O)Nc2ccc3c(c2)OCCO3)c(Cl)cc1Cl
inactive: growth inhibition [1] -5.69% | growth inhibition [2] 3.62% | viability increase [3] -1.04% | viability [4] 95.1% | viability [5] 88.4% | inhibition [6] 2.01% | RAM network inhibition [7] -0.21%

CCCn1c(CCNC(=O)c2cccs2)nc2ccccc21
inactive: growth inhibition [1] -1.19% | growth inhibition [2] 4.79% | viability increase [3] -0.97% | viability [4] 94.9% | viability [5] 91.5% | inhibition [6] 1.37% | RAM network inhibition [7] 4.94%

Cc1ccc2oc(=O)c3cc(C(=O)NCc4ccco4)sc3c2c1
inactive: growth inhibition [1] -8.27% | growth inhibition [2] -8.27% | viability increase [3] -2.9% | viability [4] 102% | viability [5] 96.6% | inhibition [6] 3.86% | RAM network inhibition [7] 2.71%

COc1ccc(Br)cc1CNC(=O)C1CCC(=O)N1C(C)C (configuration not stated)
inactive: growth inhibition [1] 6.52% | growth inhibition [2] 4.42% | viability increase [3] -2.9% | viability [4] 91.7% | viability [5] 94.7% | inhibition [6] 1.99% | RAM network inhibition [7] 3.58%

COc1ccc2c(c1OC)C(=O)OC2Nc1ccccn1 (configuration not stated)
inactive: growth inhibition [1] 10.3% | growth inhibition [2] -7.84% | viability increase [3] -2.18% | viability [4] 102% | viability [5] 99.7% | inhibition [6] 1.34% | RAM network inhibition [7] 1.17%

CSc1nc2sc3c(c2c(=O)n1C)CCCC3
inactive: growth inhibition [1] 7.93% | growth inhibition [2] 8.89% | viability increase [3] -0.98% | viability [4] 99.9% | viability [5] 94.7% | inhibition [6] 0.695% | RAM network inhibition [7] 3.94%

Cc1ccc(S(=O)(=O)Cc2ccc(C(=O)N3CCCC3)o2)cc1
inactive: growth inhibition [1] -4.83% | growth inhibition [2] -13.4% | viability increase [3] -1.75% | viability [4] 99.2% | viability [5] 108% | inhibition [6] 1.19% | RAM network inhibition [7] 4.1%

Cc1csc2ncc(C(=O)Nc3ccc(C(F)(F)F)cc3)c(=O)n12
inactive: growth inhibition [1] -10.2% | growth inhibition [2] -17.2% | viability increase [3] -2.44% | viability [4] 84.8% | viability [5] 85.8% | inhibition [6] 3.73% | RAM network inhibition [7] 3.03%
